Assay type in all cases: functional; call rule not given here
Assay [1] is filed under the species Mus musculus. Description: 50 percent inhibitory concentration of compound to inhibit nitric oxide production induced by IFN-gamma in mouse macrophages (Not active below 1 uM). An outline of the steps: (§1)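 Peritoneal macrophages from female CD-1 mice (5-10 weeks old) were harvested 4 days after ip injection of 2 mL 4% thioglycollate. Cells were seeded at 2×10^5/well and incubated 48 h with 20 ng/mL recombinant mouse IFN-γ, with or without compound (DMSO, final ≤0.1%). Compounds were tested over 0.1 pM–1 μM (10-fold) or 0.01–40 μM (4-fold). Nitrite in the supernatant was measured by Griess reagent at 550 nm against a sodium nitrite standard, in triplicate. Values are the average of two experiments.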

Assay [2] is filed under the species Mus musculus. As to the kind of experiment: 50 percent inhibitory concentration of compound to inhibit nitric oxide production induced by IFN-uM). A digest of the protocol:
as §1

For assay [3], the species on record is Mus musculus. As to the kind of experiment: 50 percent inhibitory concentration of compound to inhibit nitric oxide production induced by IFN-gamma in mouse macrophages. A digest of the protocol: as §1
The species named for assay [4] is Mus musculus. Description: (§2) Percent inhibition of nitric oxide production induced by IFN-uM concentration. More on the design: concentration or dose not given beside the values.
The species entered for assay [5] is Mus musculus. As to the kind of experiment: 50 percent inhibitory concentration of compound to inhibit nitric oxide production induced by IFN-gamma in mouse macrophages (Not active below 10 uM). An outline of the steps:
as §1

For assay [6], the species on record is Mus musculus. As to the kind of experiment: 50 percent inhibitory concentration of compound to inhibit nitric oxide production induced by IFN-gamma in mouse macrophages (Toxic above 10 uM). A digest of the protocol: as §1
The species entered for assay [7] is Mus musculus. As to the kind of experiment: 50 percent inhibitory concentration of compound to inhibit nitric oxide production induced by IFN-gamma in mouse macrophages (Toxic above 1 uM). A digest of the protocol: as §1
For assay [8], the species on record is Mus musculus. The assay is described as §2.

Where only a bound is given, the exact number is not on record here.

Turning to `COC(=O)[C@]12CCC(C)(C)CC1C1=CC[C@@H]3[C@@]4(C)C=C(C=O)C(=O)C(C)(C)[C@@H]4CC[C@@]3(C)[C@]1(C)CC2` (stereo not given in full), the IC50 result in the assay filed under Mus musculus [1] and in the assay filed under Mus musculus [2] was “Not active below 1 uM” throughout.

`COC(=O)[C@]12CC[C@@H](C)[C@H](C)C1C1=CC[C@@H]3[C@@]4(C)C=C(C#N)C(=O)C(C)(C)[C@@H]4CC[C@@]3(C)[C@]1(C)CC2` (stereo not given in full): the IC50 (in general, the concentration needed to halve the response being measured) in the assay listed under Mus musculus [3] is 5.1 µM.

For `COC(=O)[C@]12CCC(C)(C)CC1C1=CC[C@@H]3[C@@]4(C)C=CC(=O)C=C4CC[C@@]3(C)[C@]1(C)CC2` (stereo not given in full), the IC50 in the assay listed under Mus musculus [3] is > 40 µM.

`C[C@@H]1CC[C@]2(C(=O)O)CC[C@]3(C)C(=CC[C@@H]4[C@@]5(C)C=C(C#N)C(=O)C(C)(C)[C@@H]5CC[C@]43C)C2[C@H]1C` (stereo not given in full) showed an IC50 in the assay filed under Mus musculus [3] of 6.2 µM.

For `COC(=O)C12CCC(C)(C)CC1C1=CC[C@@H]3[C@@]4(C)C=CC(=O)C(C)(C)[C@@H]4CC[C@@]3(C)[C@]1(C)CC2` (stereo not given in full), the IC50 in the assay filed under Mus musculus [3] was determined as 31 µM. In addition, the Inhibition (in general, the share of the control response that was lost under treatment) in the assay filed under Mus musculus [4] amounted to 19%.

As for `C[C@@H]1CCC2(C(=O)O)CC[C@]3(C)C(=CC[C@@H]4[C@@]5(C)CC[C@H](O)C(C)(C)[C@@H]5CC[C@]43C)C2[C@H]1C` (stereo not given in full), the IC50 result in the assay listed under Mus musculus [5] and in the assay listed under Mus musculus [6] was “Not active below 10 uM” in each case. In the assay listed under Mus musculus [4], the Inhibition stood at 0%.

Take `CC1(C)CC[C@]2(C(=O)O)CC[C@]3(C)C(=CC[C@@H]4[C@@]5(C)C=C(C=O)C(=O)C(C)(C)[C@@H]5CC[C@]43C)C2C1` (stereo not given in full): the IC50 result in the assay listed under Mus musculus [1] and in the assay listed under Mus musculus [7] was “Not active below 1 uM” in each case.

On to `C[C@@H]1CC[C@]2(C(=O)O)CC[C@]3(C)C(=CC[C@@H]4[C@@]5(C)C=CC(=O)C(C)(C)[C@@H]5CC[C@]43C)C2[C@H]1C` (stereo not given in full), for which, in the assay listed under Mus musculus [3], the half-inhibitory concentration (IC50) turned out to be 13 µM. Further, the Inhibition in the assay listed under Mus musculus [4] was 41%.

As to `CC1(C)CC[C@]2(C(=O)O)CC[C@]3(C)C(=CC[C@@H]4[C@@]5(C)C=CC(=O)C=C5CC[C@]43C)C2C1` (stereo not given in full), inhibition in the assay filed under Mus musculus [3] was half-maximal at 13 µM (IC50).

Turning to `CC(=O)OC[C@]12CCC(C)(C)CC1C(=O)[C@](C)([C@]1(C)CC[C@H]3C(C)(C)[C@@H](OC(C)=O)CC[C@]3(C)[C@H]1CC=O)CC2` (stereo not given in full), the Inhibition in the assay listed under Mus musculus [8] worked out at 52%.

The molecule `CC1(C)CCC2(CO)CC[C@]3(C)[C@@H](C2C1)[C@H](O)C[C@@H]1[C@@]2(C)CC[C@H](O)C(C)(C)[C@@H]2CC[C@]13C` (stereo not given in full) displayed an Inhibition in the assay filed under Mus musculus [4] of 20%.

With `CC(=O)OC[C@]12CCC(C)(C)CC1C(=O)[C@](C)([C@]1(C)CC[C@H]3C(C)(C)[C@@H](OC(C)=O)CC[C@]3(C)[C@H]1CC(=O)O)CC2` (stereo not given in full), the Inhibition in the assay listed under Mus musculus [4] is on record as 52%.

The molecule `CC1(C)CCC2(C(=O)O)CC[C@]3(C)C(=CC[C@@H]4[C@@]5(C)CC[C@@H](O)C(C)(C)[C@@H]5CC[C@]43C)C2C1` (stereo not given in full) registered an Inhibition in the assay filed under Mus musculus [4] of 18%.

For `CC(=O)OCC12CC[C@@H](C)[C@H](C)C1C1=CC[C@@H]3[C@@]4(C)CC[C@H](OC(C)=O)C(C)(C)[C@@H]4CC[C@@]3(C)[C@]1(C)CC2` (stereo not given in full), the Inhibition in the assay listed under Mus musculus [4] came to 0%.

(Values after ChEMBL document CHEMBL1132938, “Novel synthetic oleanane and ursane triterpenoids with various enone functionalities in ring A as inhibitors of nitric oxide production in mouse macrophages” (J Med Chem, 2000).)
